Compounds with a hit are over-represented: about 2.6% of the library has one in this group of screens.
VIM-2 inhibitor: blocks Pseudomonas aeruginosa VIM-2 metallo-beta-lactamase | 290,000 compounds, 0.89% hits | inhibition, % at 5.6 µM | purified VIM-2, nitrocefin hydrolysis, epi-absorbance fluorescence | AID 1527;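 active means inhibition above the mean of all tested compounds plus 3 SD, cutoff set per screening run, cut at about 7.5% in these data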;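 further: red hydrolysis product quenches plate fluorescence so inhibitors raise well fluorescence; 0% = enzyme with DMSO and 100% = DMSO without enzyme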
PHOSPHO1 inh: PHOSPHO1 (human) inhibition | recombinant PHOSPHO1, absorbance phosphatase assay | inhibition, % at 13.3 µM | 290,000 compounds, 1.1% hits | AID 1565; in the data active means inhibition above about 60%
Target sequence (Q8TCT1 whole entry, looked up): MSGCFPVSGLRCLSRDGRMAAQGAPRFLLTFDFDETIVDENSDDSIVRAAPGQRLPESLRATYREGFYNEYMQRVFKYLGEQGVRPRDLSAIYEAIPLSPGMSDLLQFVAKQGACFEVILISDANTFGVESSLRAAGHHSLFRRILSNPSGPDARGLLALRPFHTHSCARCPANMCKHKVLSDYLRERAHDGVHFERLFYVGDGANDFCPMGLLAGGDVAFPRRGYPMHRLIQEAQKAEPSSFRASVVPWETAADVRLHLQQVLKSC
ASAP1 inh: ASAP1 ArfGAP inhibition; ASAP1-stimulated ARF1 GTP hydrolysis, GDP FP detection; 360,000 compounds, 0.19% hits; AID 624377; Q9ULH1; inhibition, % at 16.5 µM; in the data active means inhibition above about 25%;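 further: 0% = vehicle with enzyme and substrate and 100% = no enzyme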
ARFGAP1 inh: rat ARFGAP1 inhibition; Q62848; Arfgap1-stimulated ARF1 GTP hydrolysis, GDP FP detection; inhibition, % at 16.5 µM; 360,000 compounds, 0.26% hits;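 active means inhibition above a per-plate limit, mean inhibition of low control wells plus 3 SD, cut at about 25% in these data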;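 further: 0% = DMSO wells with enzyme and 100% = wells lacking Arfgap1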
Target sequence (Q62848 1-136 limits assumed): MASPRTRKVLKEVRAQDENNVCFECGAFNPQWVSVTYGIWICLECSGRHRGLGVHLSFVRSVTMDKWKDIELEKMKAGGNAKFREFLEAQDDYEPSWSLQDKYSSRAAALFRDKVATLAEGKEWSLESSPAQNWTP
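Assay system: Rat Arfgap1 GAP domain (His6, aa 1-136), purified enzyme | Buffer or medium: HEPES 25 mM pH 7.5, NaCl 150 mM, MgCl2, DTT | Schedule: GTP hydrolysis reaction 2 h at 25 °C | Signal: FP of antibody-bound GDP Alexa 633 tracer, ex 620/em 688 nm | Measure: Percent inhibition of Arfgap1-stimulated GTP hydrolysis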
Calb FLC: affects C. albicans growth with fluconazole | C. albicans CaCi-2 + fluconazole, Alamar Blue growth, 48 h | 300,000 compounds, 0.57% hits | growth inhibition, % (concentration not given with the values);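 active means growth inhibition above about 58% in most replicates, limit read from the data, passing the limit was not always enough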;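 further: all wells also contain fluconazole at 8 µg/ml as a sub-toxic cotreatment; 0% = median of DMSO wells and 100% = median of geldanamycin control wells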
IMP-1 inh-1: blocks Pseudomonas aeruginosa IMP-1 metallo-beta-lactamase | purified IMP-1, nitrocefin hydrolysis, epi-absorbance fluorescence | inhibition, % at 5.6 µM | 290,000 compounds, 0.45% hits | AID 1556;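 active means inhibition above the mean plus 3 SD of all compounds in the same screening run, cut at about 4.5% in these data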;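 further: 0% = IMP-1 with DMSO and 100% = DMSO wells lacking enzyme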
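assay system = purified recombinant IMP-1 metallo-beta-lactamase enzyme | schedule = 15 min preincubation plus 25 min reaction at 25 °C | signal = Epi-absorbance fluorescence, 480 nm excitation, 530 nm emission | read-out basis = percent inhibition from optical density relative to buffer-blank wells | controls = IMP-1 with DMSO as 0%, enzyme-free DMSO as 100%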
IMP-1 inh-2: IMP-1 inhibition, counter-screen for VIM-2 inhibitors. shares compounds with VIM-2 inhibitor. purified IMP-1, nitrocefin hydrolysis, epi-absorbance fluorescence. inhibition, % at 5.6 µM. 1,300 tested, under 10 active. AID 1856; call rule not given here;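 further: 0% = enzyme with vehicle and 100% = vehicle without enzyme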
VIM-2 FRET inh: VIM-2 FRET inhibition, artifact counter-screen | inhibition, % at 5.6 µM | shares compounds with VIM-2 inhibitor | purified VIM-2, CCF2 FRET substrate hydrolysis | 1,300 compounds, 23% hits;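 active means inhibition above the mean of all tested compounds plus 3 SD, cut at about 19% in these data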;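 further: 0% = VIM-2 plus DMSO and 100% = no enzyme wells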
TEM-1 inh: selectivity counter-screen for VIM-2 inhibitors: E. coli TEM-1 inhibitors | shares compounds with VIM-2 inhibitor | Purified TEM-1, nitrocefin hydrolysis, epi-absorbance fluorescence | inhibition, % at 5.6 µM | 1,300 compounds, 3% hits | AID 1866;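 active means inhibition above that campaign's mean inhibition plus 3 SD, cut at about 0.46% in these data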;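 further: 0% = TEM-1 with DMSO and 100% = TEM-1 with 100 µM potassium clavulanate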
Target sequence (P62593 whole entry, looked up): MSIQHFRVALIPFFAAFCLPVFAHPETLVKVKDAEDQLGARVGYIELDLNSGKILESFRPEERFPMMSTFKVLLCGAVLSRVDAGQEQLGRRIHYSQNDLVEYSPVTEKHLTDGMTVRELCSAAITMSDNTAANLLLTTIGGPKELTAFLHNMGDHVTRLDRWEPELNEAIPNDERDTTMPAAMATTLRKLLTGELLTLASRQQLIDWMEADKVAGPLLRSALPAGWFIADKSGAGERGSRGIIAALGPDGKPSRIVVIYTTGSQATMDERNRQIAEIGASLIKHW
VIM-2 inh conf: confirmation of P. aeruginosa VIM-2 metallo-beta-lactamase inhibitors; inhibition, % at 5.6 µM; 1,300 compounds, 96% hits; shares compounds with VIM-2 inhibitor; purified VIM-2, nitrocefin hydrolysis, epi-absorbance;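 active means inhibition of the VIM-2 beta-lactamase enzyme above about 11% from the earlier first-round screen, limit read from the data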;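 further: 0% = VIM-2 with DMSO and 100% = buffer wells without enzyme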
* hit, by the source's call; u = inconclusive; x = no result given.

SMILES	VIM-2 inhibitor	PHOSPHO1 inh	ASAP1 inh	ARFGAP1 inh	Calb FLC	IMP-1 inh-1	IMP-1 inh-2	VIM-2 FRET inh	TEM-1 inh	VIM-2 inh conf
O=C(COc1ccc(Br)cc1Cl)NC(=S)N1CCc2ccccc21	-1.3	-6.2	0.6	1.7	-5.7	-4.7	x	x	x	x
Cc1ccc2oc(=O)c3cc(C(=O)N4CCN(C)CC4)sc3c2c1	12.7*	31.6	-3.9	-2.1	0.4	-1.1	-3.8	3.9	-9.4	19.9*
Cc1cc(NCCCn2ccnc2)n2nc(-c3ccc(F)cc3)cc2n1	41.2*	21.6	18.1	3.9	20.9	-1.0	0.4	-12.2	3.0*	67.1*
CN(CCC#N)C(=O)c1cc2c(Cl)nc3ccccc3c2s1	20.2*	11.4	-7.0	0.3	0.6	-2.2	-3.7	7.2	-6.2	25.3*
Cc1cc(-c2nn3c(-c4ccccc4)nnc3s2)c2ccccc2n1	12.7*	41.6	-12.1	-9.8	21.9	-3.9	-2.6	10.3	-3.9	35.4*
O=C1c2ccccc2-c2onc3ccc(N4CCCC4)c1c23	13.5*	26.5	-1.4	-4.6	78.8	2.3	4.4	4.2	2.9*	24.7*
CCCc1cc(NCCCN(C)C)n2c(nc3ccccc32)c1C#N	20.6*	7.1	-4.5	10.3	-1.1	-2.5	0.2	-0.5	2.0*	35.1*
C[C@H](CO)N1C[C@H](C)[C@@H](CN(C)C(=O)Nc2cccc(C(F)(F)F)c2)OCc2cn(nn2)CCCC1=O	x	x	-12.0	-6.2	x	x	x	x	x	x
COc1ccc(-c2n[nH]c(=S)n2-c2ccc3c(c2)OCCO3)cc1OC	17.8*	-76.1	-1.1	3.4	8.3	-1.4	-3.3	50.5*	-6.2	31.1*
CC(CC(=O)O)CC(=O)Nc1cc(C(F)(F)F)cc(C(F)(F)F)c1 (configuration not stated)	-2.0	11.5	3.6	9.2	-0.7	-1.1	x	x	x	x
O=C(/C=C/[C@H]1O[C@@H](n2cnc3c(NC(=O)c4ccccc4)ncnc32)[C@H](O)[C@@H]1O)NCC1CCCO1 (some centres not stated)	x	x	0.7	-9.8	x	x	x	x	x	x
Cc1ccc(-c2nn3c(C)nnc3c3ccccc23)cc1S(=O)(=O)N1CCN(CCO)CC1	61.0*	27.1	-3.0	1.7	4.9	-3.3	-2.3	-3.2	-2.2	72.8*
CN(CCCNC(=O)c1cccn2c(=O)c3ccccc3nc12)Cc1ccccc1	22.0*	1.5	-4.0	1.4	-4.4	-1.8	-3.0	-2.7	-7.3	44.8*
CCSC1=N/C(=C\c2ccc(OC)cc2)C(=O)N1	-0.1	1.9	-4.8	13.1	-2.7	-5.1	x	x	x	x
CN(C)S(=O)(=O)c1cccc(NC(=S)N/N=C/c2cccc(O)c2)c1	18.1*	-32.1	6.0	13.9	-19.4	-1.6	-2.7	16.1	-7.5	14.1*
O=c1c(Cl)c(O)ccn1C1OC(CO)C(O)C1O (configuration not stated)	x	x	13.4	8.3	x	x	x	x	x	x
Cc1cc(Cl)ccc1-c1cc2nc(NCCCN(C)C)n(C)c(=O)c2s1	x	x	1.2	-1.3	x	x	x	x	x	x
COc1ccc(Nc2cc(C)nc3ncnn23)c(OC)c1	5.7	-1.3	-0.4	5.3	-0.1	-1.6	x	x	x	x
Nc1c(C(=O)O)sc2nc3c(cc12)CCCC3	-2.1	51.2	9.5	-15.3	-11.3	-2.6	x	x	x	x
Cc1cccc(C(=O)c2ccccc2C(=O)O)c1O	21.7*	50.0	-3.8	3.2	-10.7	-0.5	-3.1	30.0*	-5.8	16.7*
COc1cc(Oc2nc(C(F)(F)F)nc3ccccc23)ccc1C=O	13.8*	x	5.1	-1.5	0.2	-0.9	-2.9	-4.5	-5.5	23.9*
CCOC(=O)c1sc(NC(=O)C(CC)Sc2nc3ccccc3[nH]2)nc1C (configuration not stated)	-2.5	x	3.8	8.9	-7.3	-6.6	x	x	x	x
Cc1cccc(C(=O)NC(=S)Nc2ccc(S(=O)(=O)N3CCN(C)CC3)cc2)c1	38.2*	-1.4	-14.9	15.0	-5.0	-3.2	-2.0	2.7	-9.2	68.7*
COc1ccc(-c2nnn3c2C2c4cc(-c5cccc(F)c5)ccc4CCN2C(=O)C3)cc1 (configuration not stated)	x	x	6.4	-1.3	x	x	x	x	x	x
Cc1cccc(C)c1Nc1nnc(SCC(=O)NCc2ccco2)s1	-1.2	33.0	5.0	-11.4	9.4	-2.3	x	x	x	x
SMILES	VIM-2 inhibitor	PHOSPHO1 inh	ASAP1 inh	ARFGAP1 inh	Calb FLC	IMP-1 inh-1	IMP-1 inh-2	VIM-2 FRET inh	TEM-1 inh	VIM-2 inh conf
Cc1ccc(-c2nn3cnnc3c3ccccc23)cc1	17.2*	8.0	-2.1	-2.0	2.7	-1.4	-3.1	2.4	-5.5	27.4*
CN(C)c1cccc(C(=O)OCc2cc(=O)oc3cc(O)ccc23)c1	31.8*	-6.3	2.5	7.3	3.4	-3.2	-0.7	33.6*	-4.1	26.5*
Cc1cnc(C(=O)N2CCc3c([nH]c4ccccc34)C2c2ccc(F)cc2)cn1 (configuration not stated)	-2.2	35.4	-1.0	0.3	u	-0.9	x	x	x	x
CCCc1cc(=O)oc2c3c(cc(OCC(=O)N[C@@H](C)C(=O)O)c12)OC(C)(C)CC3	17.5*	32.7	12.4	-2.3	-0.3	-0.1	-2.7	40.6*	-3.3	24.4*
Cc1ccc(C(=O)NC(=S)Nc2ccc(S(=O)(=O)N3CCN(C)CC3)cc2)cc1	31.4*	32.5	-15.1	-3.5	-9.9	-1.9	-2.0	-0.2	-8.1	62.7*
C[C@@H]1C=CCCO[C@]12C(=O)N(CC1CC1)c1cccc(Br)c12	x	x	1.7	-8.3	x	x	x	x	x	x
CCCn1cnnc1CNC(=O)[C@H]1O[C@@H](n2ccc(=O)[nH]c2=O)[C@H](O)[C@@H]1O	x	x	-4.9	3.7	x	x	x	x	x	x
Cc1cc(C)c2cccc(N)c2n1	-4.3	28.8	-10.9	-12.0	6.2	-4.7	x	x	x	x
CC1=C(C(=O)O)N2C(=O)C(NC(=O)c3nn(C)cc3[N+](=O)[O-])C2SC1 (configuration not stated)	15.4*	12.6	-0.7	-13.9	-0.7	-0.2	-3.0	33.4*	-4.7	21.1*
CNC(=S)N/N=C(\C)c1ccc(-n2ccnc2)cc1	23.4*	47.4	-1.2	15.7	-7.7	1.3	-3.8	-15.2	-7.3	43.0*
CCCCCCCCN1C(=O)[C@@H](CC(=O)NCCCN2CCCC2=O)C[C@@]2(C(=O)OC)C1=C[C@H](C1CCCC1)O[C@@H]2C	x	x	-12.5	-3.5	x	x	x	x	x	x
